These results are taken from ChEMBL document CHEMBL1649422, “Synthesis and molecular modeling of novel tetrahydro-β-carboline derivatives with phosphodiesterase 5 inhibitory and anticancer properties” (J Med Chem, 2011).

One assay relates to MDA-MB-231. The experiment in a line: Growth inhibition of human MDA-MB-231 cells at 10 uM after 72 hrs by luminescence assay. It is filed as functional. The conditions noted are these: MDA-MB-231, 72 h.
The target in assay [1] is T1, cGMP-specific 3',5'-cyclic phosphodiesterase (Homo sapiens, UniProt O76074). The experiment in a line: Inhibition of human recombinant PDE5 at 10 uM after 30 mins by fluorescence polarization assay.
The target in assay [2] is T1, cGMP-specific 3',5'-cyclic phosphodiesterase. The experiment in a line: Inhibition of human recombinant PDE5 after 30 mins by fluorescence polarization assay. In outline: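 Recombinant human PDE5A at 12.5 units/mL was preincubated 30 min with compound or vehicle. Then 50 nM TAMRA-cGMP was added and the mix incubated 1.5 h at 30 °C. IMAP binding reagent was added for 30 min at 30 °C and fluorescence polarization read. IC50 came from a 10-concentration series in quadruplicate, fitted to a four-parameter logistic.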
Background: In fluorescence polarisation assays a small probe gives low polarisation when free and higher when bound to something large.

In the case of `COC(=O)[C@@H]1Cc2c([nH]c3ccccc23)[C@H](c2ccc(Cl)c(Cl)c2)N1C(=O)CCl`, the inhibition at 10 µM in the assay on MDA-MB-231 is 43%. The inhibition in assay [1] is 20%.

In turn, `COC(=O)[C@@H]1Cc2c([nH]c3ccccc23)[C@@H](c2ccc(Cl)c(Cl)c2)N1` gave an inhibition at 10 µM with MDA-MB-231 of 48%. Moreover, the inhibition in assay [1] amounted to 24%.

In the assay with MDA-MB-231, `CC(C)(C)N1CC(=O)N2[C@H](c3c(Cl)cccc3Cl)c3[nH]c4ccccc4c3C[C@@H]2C1=O` showed an inhibition at 10 µM of 16%. Further, the inhibition in assay [1] stood at 21%.

`COC(=O)[C@@H]1Cc2c([nH]c3ccccc23)[C@H](c2c(Cl)cccc2Cl)N1C(=O)CCl`: testing at 10 µM in the assay with MDA-MB-231 gave an inhibition of 30%. In assay [1], the inhibition was 67%. For the same compound, the IC50 in assay [2] stood at 730 nM.

Regarding `CCN1C(=O)[C@H]2Cc3c([nH]c4ccccc34)[C@H](c3ccc(Cl)c(Cl)c3)N2C1=O`, the IC50 in assay [2] worked out at 2860 nM.

`CC(C)(C)N1CC(=O)N2[C@H](c3ccc(Cl)c(Cl)c3)c3[nH]c4ccccc4c3C[C@H]2C1=O` had an inhibition at 10 µM in the assay on MDA-MB-231 of 50%. Besides, the inhibition in assay [1] came out at 85%. Besides, in assay [2], the IC50 amounted to 1270 nM.

Regarding `CC(C)(C)N1C(=O)[C@H]2Cc3c([nH]c4ccccc34)[C@H](c3ccc(Cl)c(Cl)c3)N2C1=O`, at 10 µM the inhibition in the assay with MDA-MB-231 was 58%. The inhibition in assay [1] came to 65%. Besides, in assay [2], the half-inhibitory concentration (IC50) came to 6380 nM.

In the case of `CC(C)(C)N1C(=O)[C@H]2Cc3c([nH]c4ccccc34)[C@@H](c3c(Cl)cccc3Cl)N2C1=O`, in the assay on MDA-MB-231, at 10 µM the inhibition was 38%. Further, the inhibition in assay [1] was 52%.

The compound `CCN1CC(=O)N2[C@H](c3ccc(Cl)cc3Cl)c3[nH]c4ccccc4c3C[C@H]2C1=O` returned an inhibition at 10 µM in the assay on MDA-MB-231 of 20%. Moreover, the inhibition in assay [1] was 95%. In addition, the IC50 in assay [2] came to 10 nM.

Regarding `CCN1CC(=O)N2[C@@H](c3ccc(Cl)cc3Cl)c3[nH]c4ccccc4c3C[C@H]2C1=O`, in the assay with MDA-MB-231, at 10 µM the inhibition was 52%. Further, the inhibition in assay [1] was 85%. The IC50 in assay [2] was 990 nM.

In the assay on MDA-MB-231, `CCN1CC(=O)N2[C@@H](c3c(Cl)cccc3Cl)c3[nH]c4ccccc4c3C[C@H]2C1=O` returned an inhibition at 10 µM of 24%. In addition, the inhibition in assay [1] amounted to 28%.

With `CCN1CC(=O)N2[C@H](c3ccc(Cl)c(Cl)c3)c3[nH]c4ccccc4c3C[C@@H]2C1=O`, in the assay with MDA-MB-231, 10 µM produced 30% inhibition. In addition, the inhibition in assay [1] was determined as 80%. Further, the IC50 in assay [2] turned out to be 1340 nM.

With `CCCCN1CC(=O)N2[C@H](c3ccc(Cl)cc3Cl)c3[nH]c4ccccc4c3C[C@@H]2C1=O`, at 10 µM the inhibition in the assay with MDA-MB-231 was 45%. Moreover, the inhibition in assay [1] was found to be 95%. In assay [2], the IC50 came to 270 nM.

On to `CN1CC(=O)N2[C@H](c3ccc(Cl)cc3Cl)c3[nH]c4ccccc4c3C[C@@H]2C1=O`, for which the inhibition at 10 µM in the assay with MDA-MB-231 was 10%. Also, the inhibition in assay [1] was 95%. For the same compound, in assay [2], the IC50 was 50 nM.

Consider `COC(=O)[C@@H]1Cc2c([nH]c3ccccc23)[C@H](c2ccc(Cl)cc2Cl)N1`, for which at 10 µM the inhibition with MDA-MB-231 was 50%. For the same compound, the inhibition in assay [1] turned out to be 55%.

In the assay with MDA-MB-231, `COC(=O)[C@H]1Cc2c([nH]c3ccccc23)[C@@H](c2c(Cl)cccc2Cl)N1C(=O)CCl` yielded an inhibition at 10 µM of 15%. In assay [1], the inhibition amounted to 27%.

In turn, `CCN1CC(=O)N2[C@H](c3ccc(Cl)c(Cl)c3)c3[nH]c4ccccc4c3C[C@H]2C1=O` came in with an inhibition at 10 µM in the assay with MDA-MB-231 of 50%. The inhibition in assay [1] came out at 78%. Also, the IC50 in assay [2] amounted to 2040 nM.

`COC(=O)[C@H]1Cc2c([nH]c3ccccc23)[C@@H](c2ccc(Cl)cc2Cl)N1` returned an inhibition at 10 µM with MDA-MB-231 of 29%. For the same compound, the inhibition in assay [1] came out at 65%. Moreover, the IC50 in assay [2] worked out at 7200 nM.

In turn, `CC(C)(C)N1C(=O)[C@@H]2Cc3c([nH]c4ccccc34)[C@H](c3ccc(Cl)cc3Cl)N2C1=O` displayed an inhibition at 10 µM with MDA-MB-231 of 22%. The inhibition in assay [1] was found to be 75%. Also, the IC50 in assay [2] was found to be 4140 nM.

Take `CCN1C(=O)[C@@H]2Cc3c([nH]c4ccccc34)[C@H](c3c(Cl)cccc3Cl)N2C1=O`: in the assay on MDA-MB-231, the inhibition at 10 µM came out at 52%. Further, the inhibition in assay [1] was determined as 37%.

With `CCN1C(=O)[C@@H]2Cc3c([nH]c4ccccc34)[C@H](c3ccc(Cl)cc3Cl)N2C1=O`, the inhibition at 10 µM in the assay on MDA-MB-231 was 29%. The inhibition in assay [1] amounted to 85%. Further, the IC50 in assay [2] came out at 850 nM.

In turn, `COC(=O)[C@H]1Cc2c([nH]c3ccccc23)[C@H](c2ccc(Cl)c(Cl)c2)N1C(=O)CCl` displayed an inhibition at 10 µM in the assay with MDA-MB-231 of 50%. In assay [1], the inhibition is 30%.

The compound `CC(C)(C)N1CC(=O)N2[C@H](c3ccc(Cl)cc3Cl)c3[nH]c4ccccc4c3C[C@@H]2C1=O` showed an inhibition at 10 µM in the assay with MDA-MB-231 of 15%. In addition, the inhibition in assay [1] is 94%. Besides, the IC50 in assay [2] stood at 190 nM.

Regarding `CCN1C(=O)[C@H]2Cc3c([nH]c4ccccc34)[C@H](c3ccc(Cl)cc3Cl)N2C1=O`, testing at 10 µM in the assay on MDA-MB-231 gave an inhibition of 54%. Moreover, the inhibition in assay [1] is 90%. In assay [2], the IC50 was determined as 90 nM.

`CC(C)(C)N1CC(=O)N2[C@@H](c3ccc(Cl)c(Cl)c3)c3[nH]c4ccccc4c3C[C@@H]2C1=O` returned an inhibition at 10 µM in the assay on MDA-MB-231 of 40%. Besides, in assay [1], the inhibition worked out at 30%.

In the assay with MDA-MB-231, `COC(=O)[C@@H]1Cc2c([nH]c3ccccc23)[C@@H](c2ccc(Cl)c(Cl)c2)N1C(=O)CCl` had an inhibition at 10 µM of 55%. Moreover, in assay [1], the inhibition is 40%.

Consider `CCN1C(=O)[C@H]2Cc3c([nH]c4ccccc34)[C@@H](c3c(Cl)cccc3Cl)N2C1=O`, for which testing at 10 µM in the assay with MDA-MB-231 gave an inhibition of 55%. Also, the inhibition in assay [1] stood at 18%.

Turning to `COC(=O)[C@@H]1Cc2c([nH]c3ccccc23)[C@H](c2c(Cl)cccc2Cl)N1`, testing at 10 µM in the assay with MDA-MB-231 gave an inhibition of 52%. Besides, the inhibition in assay [1] is 15%.

The compound `CCN1CC(=O)N2[C@@H](c3ccc(Cl)c(Cl)c3)c3[nH]c4ccccc4c3C[C@@H]2C1=O` returned an inhibition at 10 µM in the assay with MDA-MB-231 of 44%. Moreover, the inhibition in assay [1] was 45%.

As to `CC(C)(C)N1CC(=O)N2[C@H](c3ccc(Cl)c(Cl)c3)c3[nH]c4ccccc4c3C[C@@H]2C1=O`, the inhibition at 10 µM in the assay with MDA-MB-231 is 36%. In addition, the inhibition in assay [1] was 35%.

Compound `CC(C)(C)N1CC(=O)N2[C@H](c3ccc(Cl)cc3Cl)c3[nH]c4ccccc4c3C[C@H]2C1=O` registered an inhibition at 10 µM with MDA-MB-231 of 30%. Also, the IC50 in assay [2] stood at 260 nM.

Take `CC(C)(C)N1CC(=O)N2[C@@H](c3c(Cl)cccc3Cl)c3[nH]c4ccccc4c3C[C@H]2C1=O`: 10 µM produced 20% inhibition in the assay on MDA-MB-231. Also, the inhibition in assay [1] was 21%.

For the compound `CC(C)(C)N1CC(=O)N2[C@@H](c3ccc(Cl)c(Cl)c3)c3[nH]c4ccccc4c3C[C@H]2C1=O`, in the assay with MDA-MB-231, the inhibition at 10 µM is 58%. For the same compound, in assay [1], the inhibition stood at 35%.

Take `CCN1CC(=O)N2[C@H](c3c(Cl)cccc3Cl)c3[nH]c4ccccc4c3C[C@@H]2C1=O`: in the assay with MDA-MB-231, testing at 10 µM gave an inhibition of 31%. Also, in assay [1], the inhibition was found to be 40%.

For the compound `COC(=O)[C@H]1Cc2c([nH]c3ccccc23)[C@@H](c2c(Cl)cccc2Cl)N1`, the inhibition in assay [1] was 25%.

As to `COC(=O)[C@H]1Cc2c([nH]c3ccccc23)[C@@H](c2ccc(Cl)c(Cl)c2)N1C(=O)CCl`, in assay [1], the inhibition was found to be 40%.

In the assay on MDA-MB-231, `CC(C)(C)N1C(=O)[C@@H]2Cc3c([nH]c4ccccc34)[C@H](c3c(Cl)cccc3Cl)N2C1=O` came in with an inhibition at 10 µM of 15%. Also, the inhibition in assay [1] stood at 25%.

The term inhibition denotes the drop in the measured response relative to a control, in per cent. Usually IC50 stands for the point on the concentration scale where inhibition reaches its midpoint.
